# Screens from PubChem BioAssay.
# Sampled rows, rich in hits. Any-hit rate of the full collection: about 3.1%.
# RBBP9 inh – blocks human serine hydrolase RBBP9; O75884; recombinant RBBP9, FP-Rh probe fluorescence polarization; inhibition, % at 7.94 µM; 220,000 tested, 0.2% active; AID 1515;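 active = inhibition above the campaign mean of all tested compounds plus 3 SD, cut at about 14% in these data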;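 also: plate controls were DMSO wells with RBBP9 for no effect and wells lacking RBBP9 protein for full effect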
# Target sequence (O75884 whole entry, looked up): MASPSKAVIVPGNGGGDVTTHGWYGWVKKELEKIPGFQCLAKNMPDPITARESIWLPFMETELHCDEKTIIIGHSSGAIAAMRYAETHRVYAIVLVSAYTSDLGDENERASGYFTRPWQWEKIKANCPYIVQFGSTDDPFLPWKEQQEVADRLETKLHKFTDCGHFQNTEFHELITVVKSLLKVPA
#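 Test system – recombinant human RBBP9 · Input – RBBP9 2.5 µM in dispensing solution, pre-mixing · Medium – Tris buffer pH 8.0, NaCl, Pluronic · Schedule – preincubation 30 min plus labeling 45 min at 25 °C · Measured by – fluorescence polarization · Measure – % inhibition · Controls – DMSO and no-protein wells · Replicates – one well per compound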
# MBD2 DNA inh – blocks human MBD2 binding to methylated DNA; TR-FRET, MBD2 binding to methylated oligonucleotide; 370,000 tested, 0.31% active; AID 686964; inhibition, % at 4.4 µM; Q9UBB5; in the data active = inhibition above about 13%
# Target sequence (Q9UBB5 whole entry, looked up): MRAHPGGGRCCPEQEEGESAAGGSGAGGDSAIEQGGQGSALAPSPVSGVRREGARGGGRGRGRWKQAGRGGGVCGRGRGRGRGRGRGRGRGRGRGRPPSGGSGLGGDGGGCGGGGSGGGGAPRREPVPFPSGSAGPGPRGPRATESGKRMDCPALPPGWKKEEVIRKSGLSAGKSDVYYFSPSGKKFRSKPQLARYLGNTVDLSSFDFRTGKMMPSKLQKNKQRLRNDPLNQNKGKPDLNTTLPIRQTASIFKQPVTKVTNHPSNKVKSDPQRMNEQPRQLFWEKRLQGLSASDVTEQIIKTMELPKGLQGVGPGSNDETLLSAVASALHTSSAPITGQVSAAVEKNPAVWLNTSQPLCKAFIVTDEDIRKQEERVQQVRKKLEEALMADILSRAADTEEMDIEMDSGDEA
# LEDGF integ inh – blocks HIV-1 LEDGF/p75-dependent DNA integration; TR-FRET IN-LEDGF/p75 DNA integration, Eu/Cy5; inhibition, % at 3.7 µM; 370,000 tested, 0.64% active;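 active = inhibition above the screen-wide mean plus 3 SD, cut at about 13% in these data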;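 also: signal is the Cy5 over europium emission ratio at 671 and 618 nm; 0% = plate median of compound wells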
# UHRF1 binding – human UHRF1 methylated DNA binding inhibitors; 370,000 tested, 0.75% active; UHRF1 binding to methylated oligo, TR-FRET; inhibition, % at 4.4 µM; Q96T88; AID 687016; in the data active = inhibition above about 21%;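 also: UHRF1 SRA domain binding a hemimethylated CpG hairpin DNA probe; 0% = median of test compound wells and 100% = reference inhibitor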
# ABHD5 PLIN5 PPI – inhibitors of human ABHD5-perilipin-5 interaction | Q00G26+Q8WTS1 | Split G. princeps luciferase complementation, luminescence, 4 h | inhibition, % at 4 µM | 360,000 tested, 0.78% active | AID 602281;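 active = inhibition above the mean inhibition across every tested compound plus 3 SD, cut at about 22% in these data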;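 also: 0% = DMSO only wells and the 100% control is not disclosed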
# PRMT1 FP inh – blocks human protein arginine methyltransferase 1; Q99873; recombinant PRMT1, activity-based probe fluorescence polarization; inhibition, % at 2.79 µM; 370,000 tested, 1.3% active; AID 652257;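 active = inhibition above about 21% made by adding two undisclosed values, limit read from the data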
# IN multimer up – counter-screen for LEDGF/p75 integration inhibitors: HIV-1 integrase multimerization activators. TR-FRET HIV-1 integrase multimerization, biochemical. 2,000 tested, 17% active. shares compounds with LEDGF integ inh. activation, % at 7.7 µM; in the data active = activation above about 8.9%
# TR-FRET interf – TR-FRET optical interference, LEDGF/p75 integration counter-screen; shares compounds with LEDGF integ inh; TR-FRET optical interference counterscreen, HIV-1 IN multimerization; inhibition, % at 7.7 µM; 2,000 tested, under 10 active;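 active = inhibition above the mean over all tested compounds plus 3 SD, which no compound reached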;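 also: 0% = integrase with antibodies and DMSO and 100% = antibodies without integrase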
# IN-LEDGF confirm – LEDGF/p75-dependent HIV-1 integration inhibition, confirmation. shares compounds with LEDGF integ inh. TR-FRET LEDGF/p75-dependent HIV-1 integration, biochemical. inhibition, % at 3.7 µM. 2,000 tested, 36% active. AID 1053136; in the data active = inhibition above about 14%
# * = called active by the depositor; . = no result given; ! = not confirmed by another sample.
SMILES,RBBP9 inh,MBD2 DNA inh,LEDGF integ inh,UHRF1 binding,ABHD5 PLIN5 PPI,PRMT1 FP inh,IN multimer up,TR-FRET interf,IN-LEDGF confirm
COC(=O)C(C)N(C(=O)c1cccc2ccccc12)c1c(C)cccc1C (stereo not drawn),-10,3,78*,-1,-1,-4,2,-6,1
COC(=O)[C@H]1[C@@H](O)[C@@]2(O)c3c(OC)cc(OC)cc3O[C@@]2(c2ccc(OC)cc2)[C@@H]1c1ccc(F)cc1,.,2,15*,0,.,-3,0,-2,-6
CC(=O)Nc1ccc(Oc2cnccn2)cc1,0,1,29*,-2,7,-2,-3,17,3
CCn1c2ccccc2c2cc(C=NNC(=O)CSc3nc4ccccc4c(=O)n3-c3ccccc3)ccc21,.,-1,2,-2,.,2,.,.,.
O=C(NCc1cnc2ccccn12)C1CCC(=O)N(Cc2ccccc2F)C1 (stereo not drawn),.,-1,17*,-1,-4,-2,0,2,-5
NC(=O)Cn1c(=O)n(CCC(=O)NCCSCc2ccccc2)c(=O)c2ccccc21,2,3,64*,1,0,-2,-2,10,1
O=C1c2ccccc2C(=O)c2c(Nc3ccc(CCO)cc3)ccc(O)c21,6,0,15*,0,0,-1,14*,-51,0
O=C(NC1CCN(Cc2ccccc2)CC1)c1ccccc1OCc1ccccc1,.,1,6,-3,1,-7,.,.,.
O=C1CC(N2CCN(Cc3ccccc3)CC2)C(=O)N1c1ccccc1 (stereo not drawn),-5,-2,4,1,7,9,.,.,.
CCOc1ccc(N(CC(=O)Nc2c(C)n(C)n(-c3ccccc3)c2=O)S(=O)(=O)c2cccc3cccnc23)cc1,.,7,0,6,.,11,.,.,.
Cc1ccc(-c2cc(-c3ccc(F)cc3)nc(N)c2C#N)o1,-7,-5,-2,-7,13,13,.,.,.
CC[C@H](CCC(=O)N(c1ccccc1)c1ccccc1)C1CC1,.,-4,2,2,.,-2,.,.,.
CC(C)CN1C(=O)C[C@@]2(C(=O)N(C)c3ccc(NC(=O)c4cc(F)ccc4F)cc32)C1c1ccccc1 (stereo partly drawn),.,8,3,8,.,-2,.,.,.
Cc1ccc(Oc2ncccc2C(=O)NCC(=O)O)cc1,4,-6,17*,0,1,-3,0,0,0
O=C1C(Nc2ccccc2)=C(N2CCCCC2)C(=O)c2ccccc21,7,0,22*,8,-35,4,-1,2,34*
O=C(O)Cc1ccc(N2N=C(c3ccccc3)CC2=O)cc1,.,9,26*,18,-34,6,1,-5,10
O=[N+]([O-])c1cncc2[nH]cnc12,.,1,-3,-3,.,-1,.,.,.
COc1ccc(OC)c(S(=O)(=O)Oc2ccc(N)c3ccccc23)c1,.,-10,14*,-4,-15,19,4,-15,-1
COc1ccc(C2C(C(C)=O)=C(C)N=c3s/c(=C\c4ccco4)c(=O)n32)c(OC)c1 (stereo not drawn),-1,-2,15*,-3,5,13,-1,7,0
COC(=O)C1CN(Cc2cn(CCC3OCCO3)nn2)CCS(=O)(=O)N1Cc1ccc(OC)cc1 (stereo not drawn),.,7,5,12,.,0,.,.,.
O=C(O)CSc1cc(NS(=O)(=O)c2ccc(Br)cc2)c2ccccc2c1O,.,-9,25*,-6,5,57*,1,-2,51*
CCN(CC)c1ccc(N=Cc2cc(Br)ccc2O)cc1,6,-7,24*,-4,7,22*,6,-23,7
N#Cc1cccc(OC[C@@H](O)CN2CCC(C(O)(c3ccccc3)c3ccccc3)CC2)c1,.,-2,5,-2,.,0,.,.,.
CCCCCCCCN1C(=O)[C@@H](CC(=O)N2CCSCC2)C[C@@]2(C(=O)OC)C1=C[C@H](C(C)C)O[C@@H]2C1CC1,.,-2,-1,3,.,1,.,.,.
O=[N+]([O-])c1ccc(N=NN(CCO)CCO)cc1,-7,-5,0,-2,-5,-1,.,.,.
SMILES,RBBP9 inh,MBD2 DNA inh,LEDGF integ inh,UHRF1 binding,ABHD5 PLIN5 PPI,PRMT1 FP inh,IN multimer up,TR-FRET interf,IN-LEDGF confirm
C#CCNC(=O)C[C@H]1C(=O)N(Cc2ccc(OC)cc2)C2=CCCC[C@@]21C(=O)OCC,.,-3,-3,-1,.,-2,.,.,.
CCCCCCCCN1C(=O)[C@@H](CC(=O)NCC2CCCCC2)C[C@@]2(C(=O)OC)C1=C[C@H](COCc1ccccc1)O[C@@H]2C,.,-4,-4,0,.,-1,.,.,.
C=CS(=O)(=O)N(Cc1ccc(F)cc1)C(=C)C(=O)OC,.,4,-2,0,.,5,.,.,.
O=C(Cn1c(-c2cncs2)nc2ccccc21)NC1CCCCC1,.,0,0,0,.,2,.,.,.
CCOC(=O)c1c(-c2ccc(C)o2)csc1NC(=S)NC(=O)c1cccs1,-24,-2,-1,2,6,1,.,.,.
Cc1ccc(NC2c3ncccc3C(=O)N2Cc2ccco2)c(C)c1 (stereo not drawn),-2,2,20*,12,-2,10,0,-2,6
CCC(=O)Nc1nnc(S(=O)(=O)N2CCCC2)s1,.,-2,14*,-1,4,2,-2,12,-4
COCc1c(C(=O)OCC(=O)NCCc2ccc(S(N)(=O)=O)cc2)oc2ccccc12,.,4,-6,-1,-6,-1,.,.,.
COc1ccc([C@H]2C[C@H](O)[C@@H](n3cc(COC(=O)c4ccccc4)nn3)CN2CC2CCCCC2)cc1,.,1,28*,2,-15,2,-1,3,-1
CCCCn1c(N)c(N(CCOC)C(=O)c2cc(-c3ccco3)nc3ccccc23)c(=O)[nH]c1=O,.,1,8,11,6,14,.,.,.
CCC(C)NC(=O)c1ccc(CSCc2ccccc2Cl)o1 (stereo not drawn),.,3,-1,-3,-1,2,.,.,.
CC1(C)OC(=O)C(=Cc2ccc(-c3ccc(Cl)c(C(=O)O)c3)o2)C(=O)O1,-8,5,15*,35*,19,15,15*,-55,20*
CC[C@@H](C)CN1C(=O)N[C@@H](c2ccccc2)C(C(C)=O)=C1C,.,-6,18*,10,13,5,1,-4,19*
Cc1cccn2c(=O)c3cc(C#N)c(=NC(=O)c4ccccc4)n(Cc4ccco4)c3nc12,.,0,16*,6,46*!,24*,-3,15,26*
